{"data": "Experimental data from different studies", "organism": "Micrococcus luteus", "note": "Protocols differ between the studies behind these lines."}
{"SMILES": "CC1(C)S[C@@H]2[C@H](NC(=O)[C@H](N)c3ccccc3)C(=O)N2[C@H]1C(=O)O", "assay": "microbial growth, agar dilution", "test system": "ATCC10240", "setting": "26.93 µM", "measurement": "inhibition", "value": "100%"}
{"SMILES": "O=C1NN=C(N=Cc2ccccc2O)C1=NNn1c(-c2ccccc2)nc2ccccc2c1=O", "assay": "microbial growth, broth dilution", "setting": "24 h", "measurement": "MIC", "value": "55.4 µM"}
{"SMILES": "CN[C@H](CC(C)C)C(=O)N[C@H]1C(=O)N[C@@H](CC(N)=O)C(=O)N[C@H]2C(=O)N[C@H]3C(=O)N[C@H](C(=O)N[C@H](C(=O)O)c4cc(O)cc(O)c4-c4cc3ccc4O)[C@H](O)c3ccc(c(Cl)c3)Oc3cc2cc(c3O[C@@H]2O[C@H](CO)[C@@H](O)[C@H](O)[C@H]2O[C@H]2C[C@](C)(N)[C@H](O)[C@H](C)O2)Oc2ccc(cc2Cl)[C@H]1O", "assay": "microbial growth, broth dilution", "test system": "ATCC10240", "measurement": "MIC", "value": "0.12 µg/mL"}
{"SMILES": "CC1=NN(CNc2c(O)c(S(=O)(=O)O)cc3ccccc23)C(=O)C1=NNn1c(-c2ccccc2)nc2ccccc2c1=O", "assay": "microbial growth, broth dilution", "setting": "24 h", "measurement": "MIC", "value": "83.7 µM"}
{"SMILES": "O=C(O)c1cn(C2CC2)c2cc(N3CCNCC3)c(F)cc2c1=O", "assay": "microbial growth, disc diffusion", "setting": "100 µg/mL, 24 h", "measurement": "inhibition zone", "value": "25 mm"}
{"SMILES": "C/C=C(\\C)c1cc(O)c(C)c(OC(=O)c2c(C)c(Cl)c(O)c(Cl)c2O)c1", "assay": "microbial growth, broth dilution", "test system": "ML01", "measurement": "MIC", "value": "4 µg/mL"}
{"SMILES": "O=C1NN=C(N=Cc2ccc(O)c(O)c2)C1=NNn1c(-c2ccccc2)nc2ccccc2c1=O", "assay": "microbial growth, broth dilution", "setting": "24 h", "measurement": "MIC", "value": "53.5 µM"}
{"SMILES": "CN[C@H](CC(C)C)C(=O)N[C@H]1C(=O)N[C@@H](CC(N)=O)C(=O)N[C@H]2C(=O)N[C@H]3C(=O)N[C@H](C(=O)N[C@H](C(=O)O)c4cc(O)cc(O)c4-c4cc3ccc4O)[C@H](O)c3ccc(c(Cl)c3)Oc3cc2cc(c3O[C@@H]2O[C@H](CO)[C@@H](O)[C@H](O)[C@H]2O[C@H]2C[C@](C)(N)[C@H](O)[C@H](C)O2)Oc2ccc(cc2Cl)[C@H]1O", "assay": "microbial growth, broth dilution", "test system": "ML01", "measurement": "MIC", "value": "0.13 µg/mL"}
{"SMILES": "O=C(O)CN1C(=O)/C(=C/c2ccc(-c3ccc(N(c4ccccc4)c4ccccc4)cc3)c3ccccc23)SC1=S", "assay": "microbial killing, broth dilution", "test system": "ATCC10240", "measurement": "MBC", "value": "62.5 µg/mL"}
